In ChEMBL document CHEMBL1129246, “Cardiovascular characterization of pyrrolo[2,1-d][1,5]benzothiazepine derivatives binding selectively to the peripheral-type benzodiazepine receptor (PBR): from dual PBR affinity and calcium antagonist activity to novel and selective calcium entry blockers” (J Med Chem, 1996):

Experiments:
Translocator protein [1] = target: T1, Translocator protein (Rattus norvegicus, UniProt P16257); assay: Ability to inhibit [3H]-PK 11195 binding to peripheral-type benzodiazepine receptor(PBR) in rat cerebral cortex homogenate; Not active; assay type: tissue-based
[2] = target: T2, Voltage-gated L-type calcium channel (Rattus norvegicus, UniProt P22002+Q02485+P27732); assay: (§1) Inhibition of [3H]nitrendipine binding to L-type calcium channel receptor(CCR) in rat cerebral cortex homogenate; assay type: tissue-based
How it was run: (§2)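 Male Sprague–Dawley rat cortex homogenised in 50 mM Na-HEPES pH 7.4, washed five times, pellet stored at -70 °C. Incubated 90 min at 0 °C in the dark with 3×10^-10 M [3H]nitrendipine; compounds dissolved in 5% DMSO. Filtration, scintillation counting. IC50 by log-probit analysis of six displacer concentrations in triplicate. Ki by Prusoff's equation using Kd 0.25 nM.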

Cavia porcellus [3] = organism: Cavia porcellus; assay: [Ca2+] antagonistic activity on K+ depolarized guinea pig aortic strips (at 5(10e-5) M).; assay type: functional, Aorta
How it was run: (§3)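 Guinea pig aortic strips under 1 g resting force, equilibrated 1 h in PSS, then contracted with 80 mmol/L KCl. At plateau (~30 min), compounds in DMSO added cumulatively at 0.1–50 μmol/L and relaxation recorded.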

Cavia porcellus [4] = organism: Cavia porcellus; assay: Percent decrease of negative inotropic activity on isolated guinea pig left atrium at 5*10e-5 M; assay type: functional, Cardiac atrium
How it was run: (§4)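 Guinea pig atria (300–400 g, either sex) in oxygenated Tyrode at 35 °C, pH 7.4. Right atria beat spontaneously; left atria paced at 1 Hz. Isometric force recorded after 45–60 min stabilisation. Cumulative concentrations 0.1–50 μmol/L in DMSO (bath ≤0.3%). Potency from log concentration–response curves by probit analysis, n = 6–8.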

Cavia porcellus [5] = organism: Cavia porcellus; assay: Activity of chronotropic negative potency on guinea pig spontaneously beating right atrium; assay type: functional, Cardiac atrium; how it was run: as §4
[6] = target: T3, Voltage-dependent L-type calcium channel subunit alpha-1C (Rattus norvegicus, UniProt P22002); assay: Ability to inhibit [3H]nitrendipine binding to the L-type calcium channel receptor(CCR) in rat heart homogenate.; assay type: tissue-based
How it was run: (§5)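 Rat hearts perfused through the aorta with ice-cold saline, then homogenised in 50 mM Na-HEPES pH 7.4, filtered through cheesecloth and washed five times. Incubated 90 min at 0 °C in the dark with 3×10^-10 M [3H]nitrendipine; compounds in 5% DMSO. IC50 by log-probit analysis of six displacer concentrations in triplicate.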

[7] = target: T2, Voltage-gated L-type calcium channel; assay: Ability to inhibit [3H]nitrendipine binding to the calcium channel receptor(CCR) in rat cerebral cortex homogenate.; assay type: tissue-based
Translocator protein [8] = target: T1, Translocator protein; assay: Ability to inhibit [3H]-PK 11195 binding to peripheral-type benzodiazepine receptor(PBR) in rat cerebral cortex homogenate.; assay type: tissue-based
[9] = target: T3, Voltage-dependent L-type calcium channel subunit alpha-1C; assay: Ability to inhibit [3H]nitrendipine binding to the L-type calcium channel receptor(CCR) in rat heart homogenate; assay type: tissue-based
How it was run: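 Rat heart perfused via aorta with ice-cold saline, homogenized in 50 mM Na-HEPES pH 7.4, filtered through cheesecloth, washed five times at 48000g, and stored at -70 °C. Homogenate incubated 90 min at 0 °C in the dark with 3×10^-10 M [3H]nitrendipine; compounds in 5% DMSO. Bound counts taken after filtration. IC50 by log-probit from six concentrations in triplicate.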

[10] = target: T2, Voltage-gated L-type calcium channel; assay: as §1; assay type: tissue-based; remark: listed apart in the source
How it was run: as §2, with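 “triplicate.” for “triplicate. Ki by Prusoff's equation using Kd 0.25 nM.”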

Cavia porcellus [11] = organism: Cavia porcellus; assay: [Ca2+] antagonistic activity on K+ depolarized guinea pig aortic strips (at 5(10e-5) M); assay type: functional, Aorta; how it was run: as §3
Cavia porcellus [12] = organism: Cavia porcellus; assay: Percent decrease of negative inotropic activity on isolated guinea pig left atrium at 1*10e-5 M; assay type: functional, Cardiac atrium; how it was run: as §4
Cavia porcellus [13] = organism: Cavia porcellus; assay: Activity of inotropic negative potency on stimulated guinea pig left atrium; assay type: functional; details: Cardiac atrium, read-out: ED50 (the source's name); how it was run: as §4
Cavia porcellus [14] = organism: Cavia porcellus; assay: Percent decrease of negative chronotropic activity on isolated guinea pig spontaneously beating right atrium at 1*10e-4 M; assay type: functional, Cardiac atrium
Cavia porcellus [15] = organism: Cavia porcellus; assay: IC50 activity of [Ca2+] antagonistic potency on K+ depolarized guinea pig aortic strips; assay type: functional; details: Aorta; how it was run: as §3
Cavia porcellus [16] = organism: Cavia porcellus; assay: Percent decrease of negative chronotropic activity on isolated guinea pig spontaneously beating right atrium at 1*10e-5 M; assay type: functional, Cardiac atrium; how it was run: as §4
Cavia porcellus [17] = organism: Cavia porcellus; assay: Activity of chronotropic negative potency on guinea pig spontaneously beating right atrium.; assay type: functional, Cardiac atrium; how it was run: as §4
[18] = target: T3, Voltage-dependent L-type calcium channel subunit alpha-1C; assay: Ability to inhibit [3H]nitrendipine binding to the L-type calcium channel receptor(CCR) in rat heart homogenate; Not active; assay type: tissue-based; how it was run: as §5
Cavia porcellus [19] = organism: Cavia porcellus; assay: [Ca2+] antagonistic activity on K+ depolarized guinea pig aortic strips at 5*10e-5 M; assay type: functional, Aorta; how it was run: as §3
[20] = target: T2, Voltage-gated L-type calcium channel; assay: Ability to inhibit [3H]nitrendipine binding to the calcium channel receptor(CCR) in rat cerebral cortex homogenate; Not active; assay type: tissue-based; how it was run: as §2
Cavia porcellus [21] = organism: Cavia porcellus; assay: [Ca2+] antagonistic activity on K+ depolarized guinea pig aortic strips at 10e-4 M; assay type: functional; details: Aorta
Cavia porcellus [22] = organism: Cavia porcellus; assay: Activity of inotropic negative potency on stimulated guinea pig left atrium.; assay type: functional; details: Cardiac atrium, read-out: ED50 (the source's name)
How it was run: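 Isolated left atria from guinea pigs (300–400 g, either sex), Tyrode PSS gassed with 95% O2–5% CO2, 35 °C, pH 7.4, driven at 1 Hz by rectangular pulses; isometric force recorded after 45–60 min stabilization.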

Cavia porcellus [23] = organism: Cavia porcellus; assay: Percent decrease of negative chronotropic activity on isolated guinea pig spontaneously beating right atrium at 1*10e-6 M; assay type: functional, Cardiac atrium; how it was run: as §4

In the case of `COc1ccc(C2=C(OC(=O)c3cc(OC)c(OC)c(OC)c3)c3cccn3-c3cc(C(F)(F)F)ccc3S2)cc1`, the IC50 (Translocator protein [1]) is reported as “Not Active”.

For `CC(=O)O[C@@H]1c2ccc(CN(C)C)n2-c2cccc(Cl)c2S[C@@H]1c1ccccc1`, the Ki [2] was 13 nM, the Inhibition (Cavia porcellus [3]) was 32% and the Decrease (Cavia porcellus [4]) was 41%. The ED30 (Cavia porcellus [5]) was 850 nM and the IC50 [6] was 12 nM.

`CC(=O)O[C@@H]1c2ccc(CN(C)C)n2-c2ccccc2S[C@@H]1c1ccccc1` was tested, and the IC50 [7] was 5200 nM.

In the case of `COc1ccc(C2Sc3ccccc3-n3c(CN(C)C)ccc32)cc1` (stereo unspecified), the IC50 (Translocator protein [8]; read-out: IC50) is reported as > 2000 nM, the IC50 [9] is reported as 17 nM and the Ki [10] is reported as 0.19 nM. For the same compound, the Inhibition (Cavia porcellus [11]) was 10%, the Decrease (Cavia porcellus [12]) was 75% and the EC50 (Cavia porcellus [13]) was 810 nM. The Decrease (Cavia porcellus [14]) was 30%.

`CCCC(=O)OC1=C(c2ccccc2)Sc2ccccc2-n2cccc21` showed an IC50 [7] of 4.88 nM.

With `COc1ccc(C2=C(OC(=O)c3cc(OC)c(OC)c(OC)c3)c3cccn3-c3ccccc3S2)cc1` the IC50 (Translocator protein [1]) was “Not Active”.

In the case of `COc1ccc(C2=C(OC(=O)c3cc(OC)c(OC)c(OC)c3)c3cccn3-c3cc(Cl)ccc3S2)cc1`, the IC50 (Translocator protein [8]) is reported as “Not Active”.

`COc1ccc([C@H]2Sc3ccccc3-n3c(CN(C)C)ccc3[C@H]2OC(C)=O)cc1` showed an IC50 [7] of 136 nM, an IC50 (Cavia porcellus [15]) of 4450 nM and an Inhibition (Cavia porcellus [11]) of 56%. It also gave a Decrease (Cavia porcellus [16]) of 90%, a Decrease (Cavia porcellus [4]) of 87% and an EC50 (Cavia porcellus [13]) of 710 nM. For the same compound, the ED30 (Cavia porcellus [5]) was 1500 nM.

For `COc1ccc(C2=C(OC(C)=O)c3cccn3-c3cc(Cl)ccc3S2)cc1`, the IC50 [7] was 132 nM.

`COc1ccc([C@H]2Sc3ccc(Cl)cc3-n3c(CN(C)C)ccc3[C@H]2OC(C)=O)cc1` showed a Ki [2] of 1.5 nM, an IC50 [7] of 3.3 nM and an Inhibition (Cavia porcellus [3]) of 40%. It also gave a Decrease (Cavia porcellus [16]) of 61%, a Decrease (Cavia porcellus [4]) of 83% and an EC50 (Cavia porcellus [13]) of 660 nM. The ED30 (Cavia porcellus [17]) was 880 nM.

In the case of `CC(=O)OC1=C(c2ccccc2)Sc2ccc(Cl)cc2-n2cccc21`, the IC50 (Translocator protein [8]; read-out: IC50) is reported as 560 nM and the IC50 [7] is reported as 150 nM.

With `CC(=O)OC1=C(c2ccccc2)Sc2ccccc2-n2cccc21` the IC50 [7] was 6 nM and the IC50 [6] was 220 nM.

`COc1ccc(C2=C(OC(=O)N(C)C)c3cccn3-c3ccccc3S2)cc1` was tested, and the IC50 [18] was “Not Active” and the IC50 [7] was 420 nM.

`COc1ccc(C2=C(OC(C)=O)c3cccn3-c3ccccc3S2)cc1` gave an IC50 [7] of 0.13 nM, a Decrease (Cavia porcellus [16]) of 26% and a Decrease (Cavia porcellus [4]) of 86%. The EC50 (Cavia porcellus [13]) was 310 nM, the Inhibition (Cavia porcellus [19]) was 27% and the IC50 [6] was 340 nM.

With `COc1ccc(C2=C(OC(C)=O)c3cccn3-c3cc(C(F)(F)F)ccc3S2)cc1` the IC50 (Translocator protein [1]) was “Not Active” and the IC50 [7] was > 2000 nM.

With `CCCC(=O)OC1=C(c2ccc(OC)cc2)Sc2ccccc2-n2cccc21` the IC50 [7] was 16 nM and the IC50 [6] was 150 nM.

`CCCCC(=O)OC1=C(c2ccccc2)Sc2ccccc2-n2cccc21` showed an IC50 [6] of 610 nM.

`CC(=O)OC1=C(c2ccccc2)Sc2ccc(Cl)cc2-n2c(CN(C)C)ccc21` was tested, and the IC50 (Translocator protein [8]; read-out: IC50) was > 2000 nM and the IC50 [7] was 960 nM.

In the case of `COc1ccc(C2=C(OC(C)=O)c3ccc(CN(C)C)n3-c3cc(Cl)ccc3S2)cc1`, the IC50 (Translocator protein [8]; read-out: IC50) is reported as > 2000 nM.

Work on `CC(=O)O[C@@H]1c2ccc(CN(C)C)n2-c2cc(C(F)(F)F)ccc2S[C@@H]1c1ccccc1` yielded an IC50 [7] of 300 nM.

`CC(=O)OC1=C(c2ccccc2)Sc2ccccc2-n2c(CN(C)C)ccc21` was tested, and the IC50 (Translocator protein [8]; read-out: IC50) was > 2000 nM.

In the case of `CC(=O)O[C@@H]1c2ccc(CN(C)C)n2-c2cc(Cl)ccc2S[C@@H]1c1ccccc1`, the IC50 [18] is reported as “Not Active” and the IC50 [20] is reported as 1230 nM.

`COc1ccc([C@@H]2Sc3ccccc3N(CCN(C)C)C(=O)[C@@H]2OC(C)=O)cc1` [DILTIAZEM] was tested, and the inhibition at 100 µM (Cavia porcellus [21]) was 88%, the EC50 (Cavia porcellus [22]) was 790 nM and the Decrease (Cavia porcellus [23]) was 94%. The Decrease (Cavia porcellus [12]) was 78% and the ED30 (Cavia porcellus [17]) was 70 nM.
